Experimental data published in ChEMBL document CHEMBL4387780, “Molecular and cellular studies evaluating a potent 2-cyanoindolizine catechol diether NNRTI targeting wildtype and Y181C mutant HIV-1 reverse transcriptase” (Bioorg Med Chem Lett, 2019).
≈ marks a conversion by molar mass, not a printed value.

Key:
[1] = Cytotoxicity against human MT2 cells infected with wild-type HIV1 NL4-3 measured 48 hrs by MTT assay; format: cell-based
[2] = tested on: Human immunodeficiency virus 1; experiment: Antiviral activity against HIV1 NL4-3 harboring Y181C mutant infected in human MT2 cells measured 5 days post-infection by MTT assay
[3] = Solubility of the compound in water at pH 7; format: physicochemical
[4] = target: Human immunodeficiency virus type 1 reverse transcriptase (Human immunodeficiency virus 1, UniProt Q72547, Y181C); experiment: Inhibition of recombinant HIV1 reverse transcriptase p66/p51 Y181C mutant expressed in Escherichia coli BL21 (DE3) pLysS cells preincubated followed by primer/template addition and measured after 30 mins by picogreen dye-based fluorescence assay
In short: (§1)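 RT pre-incubated with inhibitor at increasing concentrations to allow binding. Reaction started by adding substrate and co-substrates, run 30 min at 10 nM active-site RT, then quenched with EDTA. dsDNA product read as RFU with PicoGreen dye. Each concentration in triplicate, with a pre-quenched negative control. IC50 from a quadratic inhibition curve fit.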

[5] = target: Human immunodeficiency virus type 1 reverse transcriptase (Human immunodeficiency virus 1, UniProt Q72547); experiment: Inhibition of recombinant HIV1 reverse transcriptase p66/p51 expressed in Escherichia coli BL21 (DE3) pLysS cells preincubated followed by primer/template addition and measured after 30 mins by picogreen dye-based fluorescence assay; in short: as §1
[6] = Cytotoxicity against human MT2 cells infected with HIV1 NL4-3 harboring Y181C mutant measured 48 hrs by MTT assay; format: cell-based
[7] = tested on: Human immunodeficiency virus 1; experiment: Antiviral activity against wild-type HIV1 NL4-3 infected in human MT2 cells measured 5 days post-infection by MTT assay; conditions: for EC50: Human immunodeficiency virus 1, NL4-3, MT2, 5 days
[8] = Human immunodeficiency virus 1, NL4-3, MT2, 5 days, read-out: EC50

SMILES	CC50 at 48 h [1]	EC50 [2, 8]	solubility [3]	IC50 [4]	IC50 [5]	CC50 at 48 h [6]	Activity [7]	EC50 [7]	Activity [2]	EC50 [2]
Cc1cc(/C=C/C#N)cc(C)c1Nc1ccnc(Nc2ccc(C#N)cc2)n1 [RILPIVIRINE]	8000 nM	[…]								
Cc1cc(C#N)cc(C)c1Oc1nc(Nc2ccc(C#N)cc2)nc(N)c1Br [ETRAVIRINE]			< 1 µg/mL							
N#Cc1cc2c(Oc3ccc(F)cc3OCCn3ccc(=O)[nH]c3=O)cc(F)cn2c1	90000 nM	3.2 nM	43.8 µg/mL (≈ 103 µM)	5.5 nM	4.5 nM	55000 nM	Dose-dependent effect	4.7 nM	Dose-dependent effect	
Cc1ccnc2c1NC(=O)c1cccnc1N2C1CC1 [NEVIRAPINE]	> 100000 nM							300 nM		Not Active
